# Bioassay records as filed in PubChem.
# Runt-SMMHC FRET = Runt domain-CBFb-SMMHC interaction inhibition | 220,000 compounds, 0.74% hits | Cerulean-Runt/Venus-CBFb-SMMHC FRET ratio 530/480, 1 h | Q01196+Q13951 | inhibition, % at 20 µM;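 active means mean inhibition across duplicate retests at 20 µM reaching about 50%, limit read from the data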;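 further: 0% = DMSO wells and 100% = wells with excess untagged CBFb-SMMHC; inhibitors lower the FRET ratio by blocking Runt binding to CBFb-SMMHC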
# Target sequence (Q01196 whole entry, looked up, the tested form may be a part): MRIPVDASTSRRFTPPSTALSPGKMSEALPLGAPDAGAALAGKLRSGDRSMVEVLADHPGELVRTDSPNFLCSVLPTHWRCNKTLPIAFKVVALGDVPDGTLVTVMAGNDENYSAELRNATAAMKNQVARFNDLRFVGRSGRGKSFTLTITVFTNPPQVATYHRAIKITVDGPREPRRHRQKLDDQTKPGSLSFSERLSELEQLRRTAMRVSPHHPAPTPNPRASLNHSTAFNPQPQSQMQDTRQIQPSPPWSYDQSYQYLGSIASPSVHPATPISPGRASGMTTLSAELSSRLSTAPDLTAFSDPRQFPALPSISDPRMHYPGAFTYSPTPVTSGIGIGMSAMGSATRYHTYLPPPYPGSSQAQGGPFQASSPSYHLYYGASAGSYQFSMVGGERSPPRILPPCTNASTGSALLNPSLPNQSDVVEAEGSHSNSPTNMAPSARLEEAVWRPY
# Target sequence (Q13951 whole entry, looked up, the tested form may be a part): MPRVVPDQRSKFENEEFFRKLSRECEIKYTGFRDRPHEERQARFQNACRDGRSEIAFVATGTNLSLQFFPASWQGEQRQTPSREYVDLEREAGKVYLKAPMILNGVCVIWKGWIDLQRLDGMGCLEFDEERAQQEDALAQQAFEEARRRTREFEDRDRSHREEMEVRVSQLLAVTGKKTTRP
# Hck Nef HTS = inhibitors of human Hck kinase activated by Nef; P08631; inhibition, % at 20 µM; AID 463187; 220,000 compounds, 0.68% hits; Recombinant Hck-YEEI plus Nef, Z-Lyte FRET kinase assay;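 active means Hck-Nef kinase inhibition above about 50%, limit read from the data; inactive means inhibition below that limit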;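 further: 0% = DMSO with Hck plus Nef and 100% = Hck alone without Nef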
# Runt-CBFb FRET = blocks binding of human RUNX1 Runt domain to CBFb. Q01196+Q13951. Cerulean-Runt/Venus-CBFb FRET ratio 530/480, 1 h. inhibition, % at 20 µM. 220,000 compounds, 0.46% hits;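 active means inhibition over about 50% at 20 µM in the single-dose screen, limit read from the data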;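 further: 0% = DMSO wells and 100% = excess unlabeled CBFb competitor control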
#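 System: Cerulean-labeled Runt domain protein | Quantity: 100 nM of each labeled protein | Schedule: 1 h compound exposure, room temperature | Detection: Fluorescence energy transfer, 422 nm excitation, 530/480 nm emission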
# RanGTP-Impb inh = inhibitors of RanGTP-importin-beta interaction, primary screen, biochemical, FRET, CFP-Ran, YFP-importin-beta, homogeneous | cell-free CFP-Ran/YFP-importin-beta FRET ratio | inhibition, % (test concentration not listed) | 300,000 compounds, 1.1% hits | AID 2216;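 active means more than half of the replicate wells show a fall in the fluorescence ratio signal beyond about 16%, limit read from the data, passing the limit was not always enough; inconclusive means exactly half of the replicate wells pass the set limit; inactive means fewer than half of replicates pass the limit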;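 further: 0% = DMSO wells and 100% = Ran loaded with GDP instead of GTP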
# Numbers without * were called inactive; ? = inconclusive; . = not tested or not shown; + = active, no number. This is a sample that favours compounds with a hit; in the whole collection about 1.8% have one here.
SMILES,Runt-SMMHC FRET,Hck Nef HTS,Runt-CBFb FRET,RanGTP-Impb inh
COc1cccc(CN2CC(C(=O)NCC3CCOCC3)CCC2=O)c1 (stereo unspecified),.,.,.,1.8
Clc1ccc2oc(-c3cccnc3NCc3ccccc3)nc2c1,15.9,90.4*,4.0,5.0
Cn1c(N)c(C(=O)CSc2nc3ccccc3[nH]2)c(=O)n(C)c1=O,3.3,14.5,2.3,-2.2
O=C(COc1ccc(F)cc1Br)NCc1ccccn1,-2.5,0.9,-1.0,?
CC1=C(C#N)C(C)C2=C(CC(C)(C)CC2=O)N1 (stereo unspecified),50.2*,14.4,22.3,4.9
Cc1ccc(-c2ccc(/C=N/NC(=O)Cc3nnc(N)s3)o2)cc1Cl,1.9,27.5,8.3,-3.0
Cc1cc(=O)oc2c(CN3CC(C)OC(C)C3)c(O)c(Cl)cc12 (stereo unspecified),135.9*,+,108.2*,33.6*
CCOC(=O)c1cc2ccc3ccccc3c2oc1=O,.,.,.,72.7*
O=C(Nc1ccnn1C1CCN(Cc2cc(Cl)ccc2O)CC1)C1CC1,.,.,.,8.7
Cc1ccccc1-n1c(=O)cc(N2CCCCCC2)[nH]c1=O,0.4,-1.8,.,144.7*
CCN1CCc2c(sc(NC(=O)Cc3ccccc3)c2C(N)=O)C1,.,.,.,154.5*
O=C(NC(Cc1ccccc1)C(=O)Oc1ccc2c(C(F)(F)F)cc(=O)oc2c1)OCc1ccccc1 (stereo unspecified),81.1*,0.8,2.9,36.9*
O=C(C1CCCO1)N1CCN(c2ncccn2)CC1 (stereo unspecified),-0.9,22.3,0.0,-4.5
Cc1nn(Cc2ccc([N+](=O)[O-])cc2)c(=O)n1-c1cccc(Cl)c1,-2.3,1.9,3.0,20.4*
O=c1ccc2cc3c4c(c2o1)CCCN4CCC3,3.8,14.4,4.8,92.0*
CN1CCN(C2=C(Cl)C(=O)N(c3ccc(Cl)c(Cl)c3)C2=O)CC1,23.4,-3.0,11.9,-3.9
CCOC(=O)NCc1ccc2c(c1)cc(C)n2C,-19.5,1.3,-11.7,84.8*
Cn1c2ccccc2c(=O)c2cc(C#CC3(O)CCCCC3)ccc21,.,.,.,168.9*
COc1ccc(N=Cc2c(O)n(-c3ccc(OC)cc3)c(=O)c3ccccc23)cc1,90.0*,32.1,3.4,5.0
CCOC(=O)c1cc(-c2csc(N/N=C/c3ccccc3Cl)n2)on1,15.8,7.8,7.3,42.4*
CCCS(=O)(=O)c1ccc(COC(=O)Cc2ccc([N+](=O)[O-])cc2)cc1,.,.,.,4.4
CCCCCCCCCCCCCCCC[n+]1ccc(/C=N/O)cc1,0.0,112.1*,-6.1,.
COC(=O)Cc1cc(OC)c(OC)cc1Cc1cc(OC)c(OC)cc1CC(=O)OC,-0.8,-1.0,-0.8,-1.3
CN1Cc2sc(N)c(C#N)c2CC1(C)C,81.6*,6.5,89.0*,116.6*
O=c1cc(N2CCN(c3ccccc3)CC2)[nH]c(=O)n1-c1ccccc1,-7.1,15.1,2.3,9.2
SMILES,Runt-SMMHC FRET,Hck Nef HTS,Runt-CBFb FRET,RanGTP-Impb inh
CC(=O)c1ccc(Nc2c3c(c(C#N)c4nc5ccccc5n24)CCC3)cc1,67.6*,3.9,39.3,31.5*
Cc1cc(/C=C2/SC(=O)NC2=O)c(C)n1-c1ccc(N2CCOCC2)cc1,3.1,5.1,-3.1,4.3
O/C=c1\ccc2cccc3nc(C(F)(F)F)nc1c23,.,.,.,3.6
O=C1c2ccccc2C(=O)N1CCCc1nc2ccccc2c(=O)n1Cc1ccco1,6.8,0.2,130.0*,5.9
O=C(c1cccc(F)c1)N1CCN(C(=O)C(c2ccccc2)c2ccccc2)CC1,.,.,.,-2.0
COc1ccc(CNC(=O)COC(=O)c2cc(-c3ccc(Cl)s3)nc3ccccc23)cc1,-5.6,4.8,-1.8,16.6*
COc1ccc(N(CC(=O)N/N=C(\C)c2ccccc2)S(=O)(=O)c2ccccc2)cc1,.,.,.,0.4
CCSc1c(-c2ccccc2)nc2c(C)cccc2c1C(=O)O,2.8,2.7,1.1,-3.7
CC(=O)CCc1c(C)nc2ccc(C)cc2c1Cl,-1.4,11.4,-3.3,1.3
CCCCn1c(=NC(=O)c2ccco2)c(C(=O)OCC)cc2c(=O)n3cccc(C)c3nc21,81.7*,34.1,9.5,122.5*
Cc1cccc2cc(C#N)c(N3CCOCC3)nc12,.,.,.,12.9
O=C(N/C(=C\c1ccccc1)C(=O)N1CCOCC1)c1ccccc1Br,.,.,.,0.0
COc1ccc(/C=N/c2sc3c(c2C#N)CCN(Cc2ccccc2)C3)c(O)c1,44.4,0.9,46.1,4.2
Oc1c(CN2CCc3ccccc3C2)cc(Cl)c2cccnc12,-14.6,2.3,3.1,23.0*
COCC(C)NC(=O)c1cc2c(ccc3ccccc32)oc1=O (stereo unspecified),.,.,.,29.4*
COC(=O)c1c(NC(=O)C2CC2)sc2c1CCCC2,1.0,0.3,-1.8,-3.1
C=CCN(CC=C)c1nc2ccccc2nc1C(C#N)C(=O)OCCOC (stereo unspecified),61.1*,3.5,18.1,19.8*
CCOc1ccc(NC(=O)CN2C(=O)/C(=C3\SC(=S)N(C4CCS(=O)(=O)C4)C3=O)c3ccccc32)cc1 (stereo unspecified),3.0,74.3*,18.4,.
COc1ccccc1CNC(=O)c1cccc(NC(=O)c2ccccc2)c1,-1.7,10.7,-0.5,-1.8
N=c1c(S(=O)(=O)c2ccc(Cl)cc2)cc2c(=O)n3ccccc3nc2n1CCc1ccccc1,.,.,.,50.4*
Cc1ccc2nc3nc(NCC4CCCO4)c(C(=O)NC4CCCC4)cc3c(=O)n2c1 (stereo unspecified),63.2*,163.8*,19.2,180.6*
Cc1cccc(-n2ccnc2CN2CCN(C(C)C)C(CCO)C2)c1 (stereo unspecified),-0.2,14.2,1.6,0.6
CN1CCc2c(sc(/N=C/c3ccco3)c2C(N)=O)C1,62.5*,4.5,106.1*,-2.5
COC(=O)[C@@H]1[C@@H](C)N(Cc2ccccc2)C(=O)N[C@H]1c1cccc(C(F)(F)F)c1,0.5,25.3,1.2,2.1
N#Cc1c(N)n(-c2cccc(C(=O)O)c2)c2nc3ccccc3nc12,81.7*,21.0,99.3*,?
SMILES,Runt-SMMHC FRET,Hck Nef HTS,Runt-CBFb FRET,RanGTP-Impb inh
C[C@H](NC(CCc1ccccc1)C(=O)O)C(=O)N1CCC[C@H]1C(=O)O (stereo partly specified),.,.,.,0.0
C#Cc1ccc(CN2CCC(C(=O)Nc3ccc(Oc4ccccc4)nc3)CC2)cc1,.,.,.,7.3
CCN1CCc2c(sc(NC(=O)COc3ccccc3)c2C(=O)OC)C1,.,.,.,87.1*
CC(=O)N1CCc2c(sc(NC(=O)C3COc4ccccc4O3)c2C(N)=O)C1 (stereo unspecified),.,.,.,5.3
O=C(CSc1n[nH]c(=O)[nH]c1=O)N/N=C/C=C\c1ccccc1,-6.5,19.6,82.7*,-0.1
CN1CCc2c(sc3c2C(=O)NC(c2ccc(-c4cccc(Cl)c4)o2)N3)C1 (stereo unspecified),85.4*,2.9,115.1*,102.6*
CC(C)(C)c1ccc(/C=C(\C#N)C(=O)Nc2ccccn2)cc1,.,.,.,-1.5
COc1ccccc1CNC(=O)CCCNC(=O)c1ccc(Cl)cc1,.,.,.,-2.4
CCC(=O)Nc1sc2c(c1C(N)=O)CCN(C(C)=O)C2,-2.7,6.1,.,0.9
